Measurements taken from ChEMBL document CHEMBL1134284, “The biological effects of structural variation at the meta position of the aromatic rings and at the end of the alkenyl chain in the alkenyldiarylmethane series of non-nucleoside reverse transcriptase inhibitors” (J Med Chem, 2001).

Experiments:
CEM-SS [1] = assay: Concentration required for cytotoxicity against mock infected CEM-SS cells; assay type: functional; settings: Homo sapiens
Procedure, shortened: (§1)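 CEM-SS cells kept in RPMI 1640 with 10% heat-inactivated FBS, 2 mM glutamine, penicillin/streptomycin. Microtiter assay with cytopathic HIV-1 RF, or mock infection for toxicity. Viability read by MTS/phenazine ethosulfate reduction (absorbance 490 nm) 6 days after infection. […] Triplicate.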

[2] = tested on: Human immunodeficiency virus type 1 (RF/HAT ISOLATE); assay: Inhibitory concentration for cytopathicity of HIV-1RF in CEM-SS cells; assay type: functional, organism-based; settings: Human immunodeficiency virus 1, RF; procedure, shortened: as §1
[3] = target: Human immunodeficiency virus type 1 reverse transcriptase (Human immunodeficiency virus 1, UniProt Q72547); assay: Inhibitory activity against HIV-1 Reverse Transcriptase with rCdG as the template primer
Procedure, shortened: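 Cell-free assay with purified recombinant HIV-1 RT (p66/p51 dimer). Activity measured as [32P]GTP incorporation into the poly(rC)/oligo(dG) homopolymer template/primer. IC50 is reported as inhibition of enzyme activity.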

[4] = Ratio of CC50/EC50 was determined; assay type: cell-based; settings: human, CEM-SS cells; read-out: TI
Procedure, shortened: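 HIV-1 RF–infected CEM-SS cells (RPMI 1640, 10% heat-inactivated FBS, 2 mM glutamine, penicillin/streptomycin), plus mock-infected CEM-SS in parallel. Cell killing and viability were read by MTS/phenazine ethosulfate reduction at 490 nm 6 days after infection. […] Index = CC50 ÷ EC50. Triplicate tests.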

CEM-SS [5] = assay: Inhibitory concentration for cytopathicity of HIV-1RF in CEM-SS cells; Not active; assay type: functional, cell-based, Homo sapiens; procedure, shortened: as §1

EC50 (CEM-SS [5]) | SMILES | CC50 (CEM-SS [1]) | EC50 [2] | IC50 [3] | selectivity ratio [4]
– | COC(=O)NCCC=C(c1cc(Cl)c(OC)c(C(=O)OC)c1)c1cc(Cl)c(OC)c(C(=O)OC)c1 | 12.4 µM | 1.22 µM | 4.43 µM | 10.2
– | CCCCCC=C(c1ccc(OC)c(C(=O)OC)c1)c1ccc(OC)c(C(=O)OC)c1 | 14 µM | – | – | –
– | COC(=O)NCCC=C(c1cc(C)c(OC)c(C(=O)OC)c1)c1cc(C)c(OC)c(C(=O)OC)c1 | 12.4 µM | 0.21 µM | 4.93 µM | 59
– | COC(=O)CCCC=C(c1cc(C(=O)OC)c(OC)c(C(F)(F)F)c1)c1cc(C(=O)OC)c(OC)c(C(F)(F)F)c1 | 17.2 µM | 14.3 µM | > 200 µM | 1.2
– | COC(=O)c1cc(C(=CCCCC(=O)OC(C)C)c2cc(Br)c(OC)c(C(=O)OC)c2)cc(Br)c1OC | 16.4 µM | 4.33 µM | 70.8 µM | 3.79
– | COC(=O)c1cc(C(=CCCCC(=O)N(C)C)c2cc(Cl)c(OC)c(C(=O)OC)c2)cc(Cl)c1OC | 2.65 µM | 0.38 µM | 0.687 µM | 6.94
Not Active | CCNC(=O)NCCC=C(c1cc(Cl)c(OC)c(C(=O)OC)c1)c1cc(Cl)c(OC)c(C(=O)OC)c1 | 14.6 µM | – | > 100 µM | –
– | CCCCCC=C(c1cc(C)c(OC)c(C(=O)OC)c1)c1cc(C)c(OC)c(C(=O)OC)c1 | 17.2 µM | 6.8 µM | 1 µM | 2.5
– | CCOC(=O)CCCC=C(c1cc(C)c(OC)c(C(=O)OC)c1)c1cc(C)c(OC)c(C(=O)OC)c1 | 8.91 µM | 0.03 µM | 0.181 µM | 297
– | C#CCCCC=C(c1cc(Br)c(OC)c(C(=O)OC)c1)c1cc(Br)c(OC)c(C(=O)OC)c1 | > 200 µM | 4.7 µM | 6 µM | > 43
– | COC(=O)c1cc(C(=CCCCC(=O)OCC[Si](C)(C)C)c2cc(C)c(OC)c(C(=O)OC)c2)cc(C)c1OC | > 200 µM | 95.4 µM | > 100 µM | > 2.1
– | COC(=O)c1cc(C(=CCCCC(=O)N(C)C)c2cc(C)c(OC)c(C(=O)OC)c2)cc(C)c1OC | 7.4 µM | 1.51 µM | 5.65 µM | 4.91
Not Active | COC(=O)c1cc(C(=CCCCS(C)(=O)=O)c2cc(Cl)c(OC)c(C(=O)OC)c2)cc(Cl)c1OC | 14.9 µM | – | – | –
– | COC(=O)c1cc(C(=CCCN2CCOC2=O)c2cc(Cl)c(OC)c(C(=O)OC)c2)cc(Cl)c1OC | 13 µM | 2.15 µM | 9.47 µM | 6.02
– | COC(=O)c1cc(C(=CCCCC(=O)SC)c2cc(Cl)c(OC)c(C(=O)OC)c2)cc(Cl)c1OC | 12.5 µM | 2.42 µM | – | 5.15
– | CCCOC(=O)CCCC=C(c1cc(Cl)c(OC)c(C(=O)OC)c1)c1cc(Cl)c(OC)c(C(=O)OC)c1 | 13.9 µM | 1.29 µM | 8.3 µM | 10.8
– | COC(=O)c1cc(C(=CCCNC(=O)OCC(C)C)c2cc(C)c(OC)c(C(=O)OC)c2)cc(C)c1OC | 5.13 µM | 0.76 µM | 2.95 µM | 6.73
– | COC(=O)c1cc(C(=CCCCc2ccccc2)c2cc(Br)c(OC)c(C(=O)OC)c2)cc(Br)c1OC | > 200 µM | 13.1 µM | > 100 µM | > 15
Not Active | CCCCCC=C(c1cc(C(=O)OC)c(OC)c(C(F)(F)F)c1)c1cc(C(=O)OC)c(OC)c(C(F)(F)F)c1 | 106 µM | – | – | –
– | COC(=O)c1cc(C(=CCCCSC)c2cc(Cl)c(OC)c(C(=O)OC)c2)cc(Cl)c1OC | > 20 µM | 5.31 µM | > 100 µM | > 3.77
– | CCCCCC=C(c1cc(F)c(OC)c(C(=O)OC)c1)c1cc(F)c(OC)c(C(=O)OC)c1 | 13.4 µM | – | – | –
– | COC(=O)c1cc(C(=CCCC[S+](C)[O-])c2cc(Cl)c(OC)c(C(=O)OC)c2)cc(Cl)c1OC (stereo not drawn) | 36.9 µM | 11.7 µM | – | 3.15

EC50 (CEM-SS [5]) | SMILES | CC50 (CEM-SS [1]) | EC50 [2] | IC50 [3] | selectivity ratio [4]
– | C=CCCCC=C(c1cc(Cl)c(OC)c(C(=O)OC)c1)c1cc(Cl)c(OC)c(C(=O)OC)c1 | > 200 µM | 13 µM | 258 µM | > 15
– | COC(=O)c1cc(C(=CCCCC(=O)N2CCCCC2)c2cc(C)c(OC)c(C(=O)OC)c2)cc(C)c1OC | 14.7 µM | 5.37 µM | 7.12 µM | 2.74
– | COC(=O)CCCC=C(c1cc(C)c(OC)c(C(=O)OC)c1)c1cc(C)c(OC)c(C(=O)OC)c1 | 6 µM | 0.25 µM | < 1 µM | 24
– | COC(=O)c1cc(C(=CCCCC(=O)OC(C)C)c2cc(Cl)c(OC)c(C(=O)OC)c2)cc(Cl)c1OC | 36.1 µM | 0.84 µM | > 100 µM | 42.9
Not Active | CN/C(S)=N/CCC=C(c1cc(Cl)c(OC)c(C(=O)OC)c1)c1cc(Cl)c(OC)c(C(=O)OC)c1 | 1.36 µM | – | > 100 µM | –
Not Active | COC(=O)c1cc(C(=CCCCC(=O)N2CCCCC2)c2cc(Cl)c(OC)c(C(=O)OC)c2)cc(Cl)c1OC | 3.59 µM | – | > 100 µM | –
Not Active | COC(=O)c1cc(C(=CCCNC(C)=O)c2cc(Cl)c(OC)c(C(=O)OC)c2)cc(Cl)c1OC | 19.1 µM | – | > 100 µM | –
– | CCCCCC=C(c1cc(I)c(OC)c(C(=O)OC)c1)c1cc(I)c(OC)c(C(=O)OC)c1 | > 316 µM | – | – | –
– | CCCOC(=O)CCCC=C(c1cc(Br)c(OC)c(C(=O)OC)c1)c1cc(Br)c(OC)c(C(=O)OC)c1 | > 20 µM | 1.14 µM | 9.15 µM | > 17.5
– | COC(=O)c1cc(C(=CCCN2CCOC2=O)c2cc(Br)c(OC)c(C(=O)OC)c2)cc(Br)c1OC | 1.95 µM | 0.02 µM | 0.499 µM | 104
– | CCCOC(=O)CCCC=C(c1cc(C)c(OC)c(C(=O)OC)c1)c1cc(C)c(OC)c(C(=O)OC)c1 | 5.4 µM | 1.29 µM | 29.7 µM | 4.2
– | COC(=O)NCCC=C(c1cc(Br)c(OC)c(C(=O)OC)c1)c1cc(Br)c(OC)c(C(=O)OC)c1 | 8.1 µM | 0.2 µM | 2.39 µM | 40.5
– | CCSC(=O)CCCC=C(c1cc(Cl)c(OC)c(C(=O)OC)c1)c1cc(Cl)c(OC)c(C(=O)OC)c1 | 12.6 µM | 3.95 µM | – | 3.2
– | COC(=O)CCCC=C(c1cc(F)c(OC)c(C(=O)OC)c1)c1cc(F)c(OC)c(C(=O)OC)c1 | 68.3 µM | 1.9 µM | – | 36
– | C=CCCCC=C(c1cc(Br)c(OC)c(C(=O)OC)c1)c1cc(Br)c(OC)c(C(=O)OC)c1 | > 200 µM | 8.2 µM | 99 µM | > 24
– | CCOC(=O)NCCC=C(c1cc(Cl)c(OC)c(C(=O)OC)c1)c1cc(Cl)c(OC)c(C(=O)OC)c1 | 12.2 µM | 0.71 µM | 1.93 µM | 17.2
– | CCCCCC=C(c1cc(Cl)c(OC)c(C(=O)OC)c1)c1cc(Cl)c(OC)c(C(=O)OC)c1 | > 29.1 µM | 16 µM | – | > 1.8
– | COC(=O)c1cc(C(=CCCCC(OC)OC)c2cc(Cl)c(OC)c(C(=O)OC)c2)cc(Cl)c1OC | 18.1 µM | – | > 100 µM | –
– | CCOC(=O)NCCC=C(c1cc(C)c(OC)c(C(=O)OC)c1)c1cc(C)c(OC)c(C(=O)OC)c1 | 3.59 µM | 0.67 µM | 0.016 µM | 5.34
– | C#CCCCC=C(c1cc(Cl)c(OC)c(C(=O)OC)c1)c1cc(Cl)c(OC)c(C(=O)OC)c1 | 42.7 µM | 1.3 µM | – | 33
– | COC(=O)c1cc(C(=CCCCc2ccccc2)c2cc(Cl)c(OC)c(C(=O)OC)c2)cc(Cl)c1OC | > 200 µM | 1.7 µM | > 100 µM | > 43

SMILES | EC50 (CEM-SS [5]) | CC50 (CEM-SS [1]) | EC50 [2] | IC50 [3] | selectivity ratio [4]
COC(=O)c1cc(C(=CCCCC(=O)OC(C)C)c2cc(C)c(OC)c(C(=O)OC)c2)cc(C)c1OC | Not Active | 4.32 µM | – | 60.4 µM | –
COC(=O)c1cc(C(=CCCNC(=O)OCC(C)C)c2cc(Cl)c(OC)c(C(=O)OC)c2)cc(Cl)c1OC | Not Active | 17.2 µM | – | 65.4 µM | –
